Data from ChEMBL document CHEMBL1153955, “Indolylarylsulfones bearing natural and unnatural amino acids. Discovery of potent inhibitors of HIV-1 non-nucleoside wild type and resistant mutant strains reverse transcriptase and coxsackie B4 virus” (J Med Chem, 2009).

Experiments:
Influenza B virus [1] = assay: Antiviral activity against influenza B virus in MDCK cells assessed as reduction of virus-induced cytopathicity by MTS method; format: functional, organism-based
[2] = tested on: Vesicular stomatitis virus; assay: Antiviral activity against VSV in human HeLa cells assessed as protection against virus-induced cytopathicity; format: functional, organism-based
Human respirovirus 3 = assay: Antiviral activity against Parainfluenza virus type 3 in african green monkey Vero cells assessed as protection against virus-induced cytopathicity; format: functional, organism-based; conditions: Human respirovirus 3, Vero
Method in brief: (§1)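 Confluent cell monolayers inoculated with 100 CCID₅₀ virus. After 1-2 h adsorption, residual virus removed and cultures incubated with varying compound concentrations. Cytopathicity scored once it reached completion in untreated infected controls. EC₅₀ = dose reducing virus-induced cytopathogenicity by 50%.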

Influenza A virus H3N2 [3] = assay: Antiviral activity against influenza H3N2 virus in MDCK cells assessed as reduction of virus-induced cytopathicity by MTS method; format: functional, organism-based
[4] = tested on: Human immunodeficiency virus 1; assay: Antiviral activity against HIV1 3B in human CEM cells assessed as protection against virus-induced cytopathicity after 4 days; format: functional, organism-based; conditions: Human immunodeficiency virus 1, 3B, CCRF-CEM, 96 h
Method in brief: (§2)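 CEM cells (~3 × 10⁵ cells/mL) infected with ~100 CCID₅₀ per mL of HIV-1 (IIIB) or HIV-2 (ROD), then seeded into wells containing compound dilutions. After 4 days at 37 °C, syncytium (giant cell) formation was examined microscopically. EC₅₀ = concentration protecting CEM cells from HIV cytopathicity by 50%.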

Influenza A virus [5] = assay: Antiviral activity against influenza H1N1 virus in MDCK cells assessed as reduction of virus-induced cytopathicity by visual cytopathic effect scoring method; format: functional, organism-based
Feline coronavirus = assay: Antiviral activity against Feline coronavirus in feline […] cells assessed as inhibition of virus-induced cytopathicity; format: functional, organism-based; conditions: Alphacoronavirus 1
[6] = Cytotoxicity against human HeLa cells assessed as drug level causing microscopically detectable alteration of normal cell morphology after 3 days; format: cell-based
Method in brief: (§3)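 Serial compound dilutions added to confluent HeLa or Vero monolayers. MCC = minimum concentration causing microscopically detectable alteration of cell morphology after 3 days of incubation.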

[7] = Cytotoxicity against MDCK cells assessed as drug level causing microscopically detectable alteration of normal cell morphology; format: cell-based, Canis lupus familiaris; conditions: dog
[8] = Cytotoxicity against human HEL cells assessed as drug level causing microscopically detectable alteration of normal cell morphology after 3 days; format: cell-based
Vaccinia virus = assay: Antiviral activity against Vaccinia virus Lederle in human HEL cells assessed as protection against virus-induced cytopathicity; format: functional, organism-based; conditions: Orthopoxvirus vaccinia
Human alphaherpesvirus 2 = assay: Antiviral activity against HSV2 G in human HEL cells assessed as protection against virus-induced cytopathicity; format: functional, organism-based; conditions: Human alphaherpesvirus 2, strain G; method in brief: as §1
Influenza B virus [9] = assay: Antiviral activity against influenza B virus in MDCK cells assessed as reduction of virus-induced cytopathicity by visual cytopathic effect scoring method; format: functional, organism-based
Human alphaherpesvirus 1 [10] = assay: Antiviral activity against HSV1 KOS in human HEL cells assessed as protection against virus-induced cytopathicity; format: functional, organism-based; conditions: Human alphaherpesvirus 1, KOS
[11] = Cytotoxicity against feline CRFK cells by MTS assay; format: cell-based, Felis catus; conditions: cat
Influenza A virus H3N2 [12] = assay: Antiviral activity against influenza H3N2 virus in MDCK cells assessed as reduction of virus-induced cytopathicity by visual cytopathic effect scoring method; format: functional, organism-based
L1210 = assay: Antiproliferative activity against mouse L1210 cells after 2 days; format: cell-based; conditions: L1210, 48 h
Method in brief: (§4)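 Cells seeded at 5 × 10⁴ to 7.5 × 10⁴ cells/200 µL with or without serial compound dilutions; incubated at 37 °C for 2 days (L1210) or 3 days (Molt4/C8, CEM). Cell numbers counted with a Coulter counter. CC₅₀ = concentration reducing proliferation by 50% versus untreated controls, read from plots of cell number (% of control) against concentration. Means of at least two independent experiments.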

[13] = Antiproliferative activity against human Molt4/C8 cells after 3 days; format: cell-based; conditions: MOLT-4, 72 h; method in brief: as §4
[14] = biological target: Human immunodeficiency virus type 1 reverse transcriptase (Human immunodeficiency virus 1, UniProt Q72547, Y181I); assay: Inhibition of HIV1 reverse transcriptase p66/p51 Y181I mutant; conditions: read-out: IC50
Method in brief: (§5)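 Substrate was 0.5 µg poly(rA)/oligo(dT) 10:1 (0.3 µM 3′-OH ends) with 10 µM [³H]dTTP, at 37 °C. Acid-precipitable radioactivity was counted on GF/C filters after TCA washes.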

[15] = biological target: Human immunodeficiency virus type 1 reverse transcriptase (Human immunodeficiency virus 1, UniProt Q72547, L100I); assay: Inhibition of HIV1 reverse transcriptase p66/p51 L100I mutant; conditions: read-out: IC50; method in brief: as §5
Influenza A virus [16] = assay: Antiviral activity against influenza H1N1 virus in MDCK cells assessed as reduction of virus-induced cytopathicity by MTS method; format: functional, organism-based; conditions: Influenza A virus, H1N1, MDCK
Coxsackievirus B4 [17] = assay: Antiviral activity against Coxsackievirus B4 in african green monkey Vero cells assessed as protection against virus-induced cytopathicity; format: functional, organism-based; conditions: Enterovirus B; method in brief: as §1
Sindbis virus = assay: Antiviral activity against Sindbis virus in african green monkey Vero cells assessed as protection against virus-induced cytopathicity; format: functional, organism-based; method in brief: as §1
[18] = Cytotoxicity against MDCK cells by MTS assay; format: cell-based, Canis lupus familiaris; conditions: dog
[19] = biological target: Human immunodeficiency virus type 1 reverse transcriptase (Human immunodeficiency virus 1, UniProt Q72547); assay: Inhibition of HIV1 reverse transcriptase p66/p51; conditions: read-out: IC50
[20] = tested on: Respiratory syncytial virus; assay: Antiviral activity against RSV Long in human HeLa cells assessed as protection against virus-induced cytopathicity; format: functional, organism-based; method in brief: as §1
[21] = biological target: Human immunodeficiency virus type 1 reverse transcriptase (Human immunodeficiency virus 1, UniProt Q72547, K103N); assay: Inhibition of HIV1 reverse transcriptase p66/p51 K103N mutant; conditions: read-out: IC50; method in brief: as §5
[22] = tested on: Mammalian orthoreovirus 1; assay: Antiviral activity against Reovirus 1 in african green monkey Vero cells assessed as protection against virus-induced cytopathicity; format: functional, organism-based; conditions: Mammalian orthoreovirus 1, Vero; method in brief: as §1
Human alphaherpesvirus 1 [23] = assay: Antiviral activity against thymidine kinase deficient and acyclovir resistant HSV1 KOS in human HEL cells assessed as protection against virus-induced cytopathicity; format: functional, organism-based; conditions: Human alphaherpesvirus 1, KOS
CCRF-CEM = assay: Antiproliferative activity against human CEM cells after 3 days; format: cell-based; conditions: 72 h; method in brief: as §4
[24] = tested on: Vesicular stomatitis virus; assay: Antiviral activity against VSV in human HEL cells assessed as protection against virus-induced cytopathicity; format: functional, organism-based
[25] = Cytotoxicity against african green monkey Vero cells assessed as drug level causing microscopically detectable alteration of normal cell morphology after 3 days; format: cell-based; conditions: chlorocebus sabaeus; method in brief: as §3
Coxsackievirus B4 [26] = assay: Antiviral activity against Coxsackievirus B4 in human HeLa cells assessed as protection against virus-induced cytopathicity; format: functional, organism-based; conditions: Enterovirus B; method in brief: as §1
Punta Toro virus = assay: Antiviral activity against Punta Toro virus in african green monkey Vero cells assessed as protection against virus-induced cytopathicity; format: functional, organism-based; method in brief: as §1
[27] = tested on: Human immunodeficiency virus 2; assay: Antiviral activity against HIV2 ROD in human CEM cells assessed as protection against virus-induced cytopathicity after 4 days; format: functional, organism-based; conditions: Human immunodeficiency virus 2, ROD, CCRF-CEM, 96 h; method in brief: as §2
Felid alphaherpesvirus 1 = assay: Antiviral activity against Feline herpesvirus in feline […] cells assessed as inhibition of virus-induced cytopathicity; format: functional, organism-based

| SMILES | EC50 (Influenza B virus [1]) [µM] | EC50 [2] [µM] | EC50 (Human respirovirus 3) [µM] | EC50 (Influenza A virus H3N2 [3]) [µM] | EC50 [4] [nM] | EC50 (Influenza A virus [5]) [µM] | EC50 (Feline coronavirus) [µM] | MCC at 72 h [6] [µM] | MCC [7] [µM] | MCC at 72 h [8] [µM] | EC50 (Vaccinia virus) [µM] | EC50 (Human alphaherpesvirus 2) [µM] | EC50 (Influenza B virus [9]) [µM] | EC50 (Human alphaherpesvirus 1 [10]) [µM] | CC50 [11] [µM] | EC50 (Influenza A virus H3N2 [12]) [µM] | IC50 (L1210) [µM] | IC50 [13] [µM] | IC50 [14] [µM] | IC50 [15] [nM] | also measured |
| --- | --- | --- | --- | --- | --- | --- | --- | --- | --- | --- | --- | --- | --- | --- | --- | --- | --- | --- | --- | --- | --- |
| Cc1cc(C)cc(S(=O)(=O)c2c(C(=O)NCC(N)=O)[nH]c3ccc(Br)cc23)c1 | > 4 | > 20 | > 20 | > 4 | 2.6 | > 4 | > 20 | 100 | 20 | 100 | > 20 | > 20 | > 4 | > 20 | 53 | > 4 | 40 | 17 | 2.21 | 199 | EC50 (Influenza A virus [16]): > 4 µM; EC50 (Coxsackievirus B4 [17]): > 20 µM; EC50 (Sindbis virus): > 20 µM; CC50 [18]: 9.8 µM; IC50 [19]: 26 nM; EC50 [20]: 20 µM; IC50 [21]: 782 nM; EC50 [22]: > 20 µM; EC50 (Human alphaherpesvirus 1 [23]): > 20 µM; IC50 (CCRF-CEM): 31 µM; EC50 [24]: > 20 µM; MCC at 72 h [25]: 100 µM; EC50 (Coxsackievirus B4 [26]): 4 µM; EC50 (Punta Toro virus): > 20 µM; EC50 [27]: 43 µM; EC50 (Felid alphaherpesvirus 1): > 20 µM |
| Cc1cc(C)cc(S(=O)(=O)c2c(C(=O)NCCC(N)=O)[nH]c3ccc(Cl)c(F)c23)c1 | > 20 | > 20 | > 20 | > 20 | 2 | > 20 | > 20 | 100 | 100 | 100 | > 20 | > 20 | > 20 | > 20 | 45.3 | > 20 | 42 | 33 | 7.16 | 130 | EC50 (Influenza A virus [16]): > 20 µM; EC50 (Coxsackievirus B4 [17]): > 20 µM; EC50 (Sindbis virus): > 20 µM; CC50 [18]: 24.3 µM; IC50 [19]: 34 nM; EC50 [20]: 16 µM; IC50 [21]: 783 nM; EC50 [22]: > 20 µM; EC50 (Human alphaherpesvirus 1 [23]): > 20 µM; IC50 (CCRF-CEM): 30 µM; EC50 [24]: > 20 µM; MCC at 72 h [25]: 100 µM; EC50 (Coxsackievirus B4 [26]): 9 µM; EC50 (Punta Toro virus): > 20 µM; EC50 [27]: > 10 µM; EC50 (Felid alphaherpesvirus 1): > 20 µM |
